Legend:
Liver = assay: Drug uptake in BCRP knockout Sprague-Dawley rat liver at 1 mg/kg, iv; format: ADME, organism-based; design: dose 1 mg/kg, route intravenous; settings: in vivo
[1] = Clearance in wild-type Sprague-Dawley rat at 1 mg/kg, iv by LC-MS/MS analysis; settings: in vivo
[2] = Drug excretion in bile duct-cannulated wild-type Sprague-Dawley rat bile at 1 mg/kg, iv up to 24 hrs; format: ADME, organism-based; design: dose 1 mg/kg, route intravenous; settings: read-out: Drug excretion
How it was run: (§1)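 Male Sprague-Dawley rats with bile-duct and femoral cannulation, housed in metabolism cages. Given an IV bolus of 1 mg/kg in 2 ml/kg 50% Cremophor EL in ethanol. Urine, bile and feces collected in toto 0–24 h, with cage wash at 24 h. Amounts quantified by LC-MS/MS and expressed as % of dose; n=6–12.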

[3] = AUC (infinity) in BCRP knockout Sprague-Dawley rat at 1 mg/kg, iv by LC-MS/MS analysis; format: ADME, organism-based; design: time infinity, dose 1 mg/kg, route intravenous; settings: plasma
[4] = Tmax in MDR1A knockout Sprague-Dawley rat at 5 mg/kg, po by LC-MS/MS analysis; format: ADME, organism-based; design: dose 5 mg/kg, route oral; settings: in vivo
[5] = Oral bioavailability in MRP2 knockout Sprague-Dawley rat at 5 mg/kg by LC-MS/MS analysis; format: ADME, organism-based; settings: in vivo
How it was run: (§2)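 Male Sprague-Dawley rats (knockouts age- and weight-matched to wild type), femoral-artery and vein cannulated, recovered ≥2 days. IV/oral crossover: 1 mg/kg IV bolus on day 0, then after a 3-day washout 5 mg/kg oral gavage in 10 ml/kg 50% Cremophor EL in ethanol. Arterial plasma 0–24 h, protein-precipitated, LC-MS/MS (positive ion, 1–5000 ng/ml). Noncompartmental analysis; n=5–9.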

[6] = Cmax in MDR1A knockout Sprague-Dawley rat at 5 mg/kg, po by LC-MS/MS analysis; format: ADME, organism-based; design: dose 5 mg/kg, route oral; settings: in vivo; how it was run: as §2
[7] = AUC (infinity) in BCRP knockout Sprague-Dawley rat at 5 mg/kg, po by LC-MS/MS analysis; format: ADME, organism-based; design: time infinity, dose 5 mg/kg, route oral; settings: plasma; how it was run: as §2
Kidney = assay: Drug uptake in BCRP knockout Sprague-Dawley rat kidney at 1 mg/kg, iv; format: ADME, organism-based; design: dose 1 mg/kg, route intravenous; settings: in vivo
[8] = Cmax in wild-type Sprague-Dawley rat at 5 mg/kg, po by LC-MS/MS analysis; format: ADME, organism-based; design: dose 5 mg/kg, route oral; settings: in vivo; how it was run: as §2
[9] = Drug excretion in bile duct-cannulated BCRP knockout Sprague-Dawley rat feces at 1 mg/kg, iv up to 24 hrs; format: ADME, organism-based; design: dose 1 mg/kg, route intravenous; settings: faeces, read-out: Drug excretion; how it was run: as §1
[10] = Drug excretion in bile duct-cannulated MDR1A knockout Sprague-Dawley rat bile at 1 mg/kg, iv up to 24 hrs; format: ADME, organism-based; design: dose 1 mg/kg, route intravenous; settings: read-out: Drug excretion
How it was run: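 Male Sprague-Dawley Mdr1a knockout rats with bile duct and femoral cannulas, housed in metabolism cages. […] Urine, bile and feces were collected in total over 0–24 h, and cage wash was taken at 24 h.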

[11] = Tmax in BCRP knockout Sprague-Dawley rat at 5 mg/kg, po by LC-MS/MS analysis; format: ADME, organism-based; design: dose 5 mg/kg, route oral; settings: in vivo; how it was run: as §2
[12] = Clearance in BCRP knockout Sprague-Dawley rat at 1 mg/kg, iv by LC-MS/MS analysis; settings: in vivo
[13] = Cmax in BCRP knockout Sprague-Dawley rat at 5 mg/kg, po by LC-MS/MS analysis; format: ADME, organism-based; design: dose 5 mg/kg, route oral; settings: in vivo; how it was run: as §2
[14] = AUC (infinity) in MDR1A knockout Sprague-Dawley rat at 1 mg/kg, iv by LC-MS/MS analysis; format: ADME, organism-based; design: time infinity, dose 1 mg/kg, route intravenous; settings: plasma
[15] = AUC (infinity) in MDR1A knockout Sprague-Dawley rat at 5 mg/kg, po by LC-MS/MS analysis; format: ADME, organism-based; design: time infinity, dose 5 mg/kg, route oral; settings: plasma
Brain = assay: Drug uptake in MDR1A knockout Sprague-Dawley rat brain at 1 mg/kg, iv; format: ADME, organism-based; design: dose 1 mg/kg, route intravenous; settings: in vivo
[16] = Half life in MRP2 knockout Sprague-Dawley rat at 5 mg/kg, po by LC-MS/MS analysis; format: ADME, organism-based; design: dose 5 mg/kg, route oral; settings: in vivo; how it was run: as §2
[17] = Drug excretion in bile duct-cannulated BCRP knockout Sprague-Dawley rat urine at 1 mg/kg, iv up to 24 hrs; format: ADME, organism-based; design: dose 1 mg/kg, route intravenous; settings: read-out: Drug excretion; how it was run: as §1
[18] = AUC (infinity) in wild-type Sprague-Dawley rat at 1 mg/kg, iv by LC-MS/MS analysis; format: ADME, organism-based; design: time infinity, dose 1 mg/kg, route intravenous; settings: plasma
[19] = Half life in MDR1A knockout Sprague-Dawley rat at 1 mg/kg, iv by LC-MS/MS analysis; format: ADME, organism-based; design: dose 1 mg/kg, route intravenous; settings: in vivo
How it was run: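 Male Sprague-Dawley rats (knockout or wild type matched for age and weight), femoral artery and vein cannulated, at least 2 days recovery. Crossover design: IV bolus 1 mg/kg on day 0 (saline with 0.2 M equivalents HCl), oral gavage 10 mg/kg on day 3 (water with 0.2 M equivalents HCl). Arterial plasma sampled to 24 h (Mdr1a oral arm to 4 h). Analysed by LC-MS/MS and noncompartmental analysis.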

Rattus norvegicus = assay: Clearance in MRP2 knockout Sprague-Dawley rat at 1 mg/kg, iv by LC-MS/MS analysis; settings: in vivo
[20] = Drug excretion in bile duct-cannulated MDR1A knockout Sprague-Dawley rat feces at 1 mg/kg, iv up to 24 hrs; format: ADME, organism-based; design: dose 1 mg/kg, route intravenous; settings: faeces, read-out: Drug excretion; how it was run: as §1
[21] = Cmax in MRP2 knockout Sprague-Dawley rat at 5 mg/kg, po by LC-MS/MS analysis; format: ADME, organism-based; design: dose 5 mg/kg, route oral; settings: in vivo; how it was run: as §2
[22] = Oral bioavailability in BCRP knockout Sprague-Dawley rat at 5 mg/kg by LC-MS/MS analysis; format: ADME, organism-based; settings: in vivo; how it was run: as §2

## CC(=O)O[C@H]1C(=O)[C@@]2(C)[C@H]([C@H](OC(=O)c3ccccc3)[C@]3(O)C[C@H](OC(=O)[C@H](O)[C@@H](NC(=O)c4ccccc4)c4ccccc4)C(C)=C1C3(C)C)[C@]1(OC(C)=O)CO[C@@H]1C[C@@H]2O [PACLITAXEL]
Liver
  Drug uptake: Active
[1]
  clearance: 112 mL/min/kg
[2]
  dose excreted at 24 h: 0.5%
[3]
  AUC(0-inf): 171 ng·h/mL
[4]
  Tmax: 1.2 h
[5]
  bioavailability: 27%
[6]
  Cmax: 145 ng/mL
[7]
  AUC(0-inf): 113 ng·h/mL
Kidney
  Drug uptake: Active
[8]
  Cmax: 30 ng/mL
[9]
  dose excreted at 24 h: 1%
[10]
  dose excreted at 24 h: 0%
[11]
  Tmax: 0.9 h
[12]
  clearance: 102 mL/min/kg
[13]
  Cmax: 40 ng/mL
[14]
  AUC(0-inf): 303 ng·h/mL
[15]
  AUC(0-inf): 746 ng·h/mL
Brain
  Drug uptake: Active
[16]
  half-life: 9.4 h
[17]
  dose excreted at 24 h: 2%
[18]
  AUC(0-inf): 172 ng·h/mL
[19]
  half-life: 12.2 h
Rattus norvegicus
  CL: 152 mL/min/kg
[20]
  dose excreted at 24 h: 0.21%
[21]
  Cmax: 151 ng/mL
[22]
  bioavailability: 13%

Source: ChEMBL document CHEMBL3526049 (Drug Metab Dispos, 2012)
